Consider two compounds from ChEMBL document CHEMBL1157762, “Sequence inversion and phenylalanine surrogates at the beta-turn enhance the antibiotic activity of gramicidin S” (J Med Chem, 2010).

What is called MIC50 is an inhibitory concentration at the 50% level, which refers to growth in some studies and to a panel of isolates in others. Read a low MIC50 as greater potency.

The test system of data set [1] is Staphylococcus aureus. The data set is described as follows: Antibacterial activity against Staphylococcus aureus CECT 240 after 24 hrs by turbidimetry. Type of data set: functional. As to conditions: CECT 240, 24 h. The essentials: (§1)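 Frozen stocks thawed and grown two days in cation-adjusted Mueller-Hinton II broth at 37 °C. Exponential-phase cells washed twice in PBS pH 7.0 and resuspended in the same broth at 5 × 10^5 CFU/mL. Incubated 24 h at 37 °C with peptide, growth read by turbidity at 600 nm. Two experiments, triplicate samples. MIC50 taken as lowest concentration giving 50% growth inhibition versus untreated control.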

Data set [2] relates to Listeria monocytogenes. The data set is described as follows: Antibacterial activity against Listeria monocytogenes CECT 4032 after 24 hrs by turbidimetry. Type of data set: functional. The following applies: CECT 4032, 24 h. A digest of the protocol:
as §1

Data set [3] in a line: Therapeutic index, ratio of HC50 for sheep erythrocytes to MIC50 for polymyxin E-resistant Acinetobacter baumannii ATCC 19606.

Converted amounts (≈) assume the structure as drawn. Where a SMILES comes first, the peptide text is derived from it.

On to `CC(C)C[C@@H]1NC(=O)[C@H](CCCN)NC(=O)[C@H](C(C)C)NC(=O)[C@@H]2Cc3ccccc3CN2C(=O)[C@H]2CCCN2C(=O)[C@H](CC(C)C)NC(=O)[C@H](CCCN)NC(=O)[C@H](C(C)C)NC(=O)[C@@H]2Cc3ccccc3CN2C(=O)[C@H]2CCCN2C1=O` (HELM PEPTIDE1{L.[dP].[Tic].V.[Orn].L.[dP].[Tic].V.[Orn]}$PEPTIDE1,PEPTIDE1,1:R1-10:R2$$$V2.0), for which the MIC50 in data set [1] came to 2.4 µM (≈ 2.8 µg/mL). Compound `CC(C)C[C@@H]1NC(=O)[C@H](CCCN)NC(=O)[C@H](C(C)C)NC(=O)[C@H](C2c3ccccc3-c3ccccc32)NC(=O)[C@H]2CCCN2C(=O)[C@H](CC(C)C)NC(=O)[C@H](CCCN)NC(=O)[C@H](C(C)C)NC(=O)[C@H](C2c3ccccc3-c3ccccc32)NC(=O)[C@H]2CCCN2C1=O` (HELM PEPTIDE1{L.[dP].[O=C([C@@H](N[*:1])C1c2ccccc2-c2ccccc21)[*:2]].V.[Orn].L.[dP].[O=C([C@@H](N[*:1])C1c2ccccc2-c2ccccc21)[*:2]].V.[Orn]}$PEPTIDE1,PEPTIDE1,1:R1-10:R2$$$V2.0) displayed an MIC50 in data set [2] of 2.2 µM (≈ 2.84 µg/mL). Moreover, the selectivity ratio in data set [3] is 0.1.
